Screening data as filed in PubChem BioAssay.
FGF22 binding: binders of human FGF22 protein, primary screen, FGF22 synaptogenesis inhibitor project, biophysical, thermal shift, single point; recombinant FGF22 thermal shift, SYPRO orange fluorescence; percent of sucrose octasulfate shift, DMSO zero; 340,000 tested, 1.5% active; Fibroblast growth factor 22 (Homo sapiens), Q9HCT0; activity (Tm shift, normalised), % at 9.99 µM;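 active = mean Tm shift, scaled 0 neutral to 100 positive control, at about 1.3% or above, every replicate too, limit read from the data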
Target sequence (Q9HCT0 whole entry, looked up): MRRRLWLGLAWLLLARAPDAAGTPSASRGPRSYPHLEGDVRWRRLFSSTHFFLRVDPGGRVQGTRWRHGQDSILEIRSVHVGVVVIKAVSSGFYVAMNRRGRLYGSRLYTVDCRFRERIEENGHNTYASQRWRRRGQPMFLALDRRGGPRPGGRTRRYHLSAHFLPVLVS
Statin myotox sup: suppressors of statin myotoxicity in C2C12 myotubes, primary screen, cell-based, single point, plate reader. rescue of ATP level, % at 7.49 µM. C2C12 myotubes + simvastatin, ATP luminescence, 48 h; scaled: DMSO 0, geranylgeraniol control 100. 330,000 tested, 0.78% active;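 active = mean ATP rescue above about 67%, or every replicate alone reaching that limit, limit read from the data, passing the limit was not always enough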;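 note: myotubes were challenged with 10 µM simvastatin during compound exposure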
Ecoli rRNA inh: reduced GFP signal of wild-type E. coli, primary screen, bacterial rRNA inhibitor project, GFP/RFP fluorescence, OD600, single point; 350,000 tested, 1.6% active; E. coli WT GFP vs humanized-ribosome RFP mutants, 24 h; active compounds read low; DMSO median 0, no signal -100; GFP signal change (wild-type ribosome), % (test concentration not listed);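 active = significant combined selectivity score with lowered wild-type GFP, culture density cut under 30%, mutant RFP and density less affected; inactive = any of these conditions unmet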
FN deposition inh: inhibitors of fibronectin matrix deposition, primary screen, AH1F cells, Alexa488-fibronectin fluorescence, plate reader | AH1F fibroblasts, overnight | inhibition, % at 12.6 µM | 350,000 tested, 0.086% active;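 active = mean inhibition across replicates of 30% or more, regardless of how many single replicates reach that level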
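Test system: AH1F fibroblast monolayer depositing Alexa488-labelled fibronectin into matrix. Input: 10000 cells per well. Technique: fluorescence, ex 485 nm, em 525 nm. Buffer or medium: DMEM plus 2% serum, read in PBS. Timing: 1 h cell adhesion before compound, then overnight fibronectin incubation. Compound: single dose, pinned. Read-out basis: inhibition from reduced deposited-fibronectin fluorescence.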
E-sel inducer: E-selectin induction in HUVECs, primary screen, imaging, HUVEC, immunofluorescence imaging, single point; activation, % at 7.58 µM; AID 686992, 2013; 260,000 tested, 0.37% active; normalized: neutral wells 0, TNF-alpha wells 100; P16581;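 active = mean E-selectin-positive cell signal at least 10% of the positive control, reached in at least 60% of replicates, without over 20% cell loss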
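Material: HUVEC primary endothelial cells; Amount: 3,000 cells per well; Dosing: single concentration; Medium: EGM-2 growth medium on 0.1% gelatin-coated wells; Read-out basis: percent E-selectin-positive cells; Signal: immunofluorescence imaging; Control set: TNF-alpha, DMSO.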
SIRT5 inh: SIRT5 desuccinylase inhibitors, primary screen, biochemical, fluorescence imaging, single point, set 5 | Purified SirT5, succinyl-peptide AMC, trypsin-coupled fluorescence | NAD-dependent protein deacylase sirtuin-5, mitochondrial (Homo sapiens), Q9NXA8 | inhibition, % at 15 µM | 330,000 tested, 1.1% active; in the data active = inhibition above about 15%
Target sequence (Q9NXA8 whole entry, looked up): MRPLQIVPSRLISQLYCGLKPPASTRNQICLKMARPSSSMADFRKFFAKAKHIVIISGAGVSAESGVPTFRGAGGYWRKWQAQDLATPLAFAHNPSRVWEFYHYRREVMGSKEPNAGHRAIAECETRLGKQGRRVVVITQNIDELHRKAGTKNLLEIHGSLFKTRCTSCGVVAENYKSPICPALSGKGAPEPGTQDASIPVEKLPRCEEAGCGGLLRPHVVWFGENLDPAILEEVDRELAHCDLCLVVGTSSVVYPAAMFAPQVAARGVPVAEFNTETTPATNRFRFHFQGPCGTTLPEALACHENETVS
Numbers stand for hits; - = inactive; . = no result given. Shown are actives, neighbours in structure and some others; about 4% of the full set was active somewhere.

SMILES | FGF22 binding | Statin myotox sup | Ecoli rRNA inh | FN deposition inh | E-sel inducer | SIRT5 inh
Cc1ccc(S(=O)(=O)Nc2ccc3c(c2)C(=O)N([C@@H](C)CO)C[C@@H](C)[C@H](CN(C)Cc2ccc(C(=O)O)cc2)OCCCC[C@@H](C)O3)cc1 | . | . | - | - | . | -
O=C(C[C@H]1CC[C@H](NC(=O)NC2CCCCC2)[C@@H](CO)O1)NCc1ccccc1 | - | - | - | - | - | -
CC(C)C1C(c2ccccc2)N(C)C(c2ccccc2)CC1(O)c1ccccc1 (stereo not given) | - | - | -29.8 | . | . | -
CCCNC(=O)Nc1ccc2c(c1)C(=O)N(C)C[C@H](OC)[C@H](C)CN(CCC(F)(F)F)[C@H](C)CO2 | . | - | - | - | - | .
O=C(O)c1cccc(N/N=C/C2=C(Cl)c3cc(Cl)ccc3SC2)c1 | 43.0 | . | - | - | . | -
O=C(NCCc1c[nH]c2ccccc12)c1ccc(Br)o1 | 2.3 | - | - | - | . | -
O=C(CSc1nc2ccccc2c(=O)n1CC1CCCO1)Nc1ccccc1Cl (stereo not given) | - | 79.2 | - | - | . | -
O=C(COC(=O)Cc1ccccc1F)NCc1ccc(Cl)cc1 | - | 100.4 | - | - | - | -
COc1ccc(NC(=O)N(C)C[C@@H]2OCCCC[C@@H](C)Oc3ccc(NS(=O)(=O)c4ccc(F)cc4)cc3C(=O)N([C@@H](C)CO)C[C@H]2C)cc1 | - | . | - | . | - | -
CC(C)NC(=O)N(C)C[C@H]1OCCCC[C@H](C)Oc2ccc(N(C)C)cc2C(=O)N([C@@H](C)CO)C[C@H]1C | - | . | - | - | - | -
CCOC(=O)c1ccc(NC(=O)C2CC(=O)N=C(N)S2)cc1 (stereo not given) | 43.3 | - | - | - | - | -
Nc1nnnn1/N=C/c1ccccc1Cl | - | - | - | - | - | .
C[C@@H]1CN([C@@H](C)CO)C(=O)c2cccc(NC(=O)c3ccc(-c4nccs4)cc3)c2O[C@H]1CN(C)S(=O)(=O)c1ccc(F)cc1 | - | - | - | . | - | -
Cc1ccccc1NC(=O)c1cc[n+]([O-])cc1 | - | - | - | - | 41.3 | -
CC(C)NC(=O)Nc1ccc2c(c1)C(=O)N([C@H](C)CO)C[C@H](C)[C@@H](CN(C)C(=O)Nc1ccccc1)OCCCC[C@@H](C)O2 | - | . | - | - | . | -
[N-]=[N+]=NCc1ccccc1C[C@]1(C(=O)N2CCCCC2)COC(c2ccc(OCCCO)cc2)=N1 | - | . | . | . | . | -
Cc1ccc(OCC(=O)Nc2ccc(N3CCN(S(C)(=O)=O)CC3)cc2)cc1 | 43.2 | . | - | - | . | -
C[C@@H]1CN([C@H](C)CO)C(=O)c2cc(NC(=O)Nc3ccc(F)cc3)ccc2O[C@H]1CN(C)S(C)(=O)=O | - | - | - | . | - | -
CC1CCN(Cc2cc(=O)oc3ccc(C(C)C)cc23)CC1 | - | - | -22.6 | - | - | -
C[C@@H]1CN([C@@H](C)CO)C(=O)c2cc(C#CC3CCCC3)cnc2O[C@H]1CN(C)S(=O)(=O)c1cccc(F)c1 | - | - | - | - | - | -
CC12CCC(=O)N1C(C(=O)Nc1cc(Cl)ccc1N1CCOCC1)CS2 (stereo not given) | - | . | - | - | 135 | -
Cc1onc(-c2ccccc2)c1-c1nnc(-c2ccccc2C(F)(F)F)o1 | - | - | -19.9 | - | - | -
c1ccc(Oc2ncnc3ccccc23)cc1 | 43 | - | - | - | - | .
O=C(c1ccccc1)c1c2c(cc3sc4ccccc4[n+]13)-c1cccc3cccc-2c13 | . | . | . | - | 179.3 | .
COc1ccc(CCN2CN(S(=O)(=O)c3ccc(OC)cc3)c3nc4ccccc4nc32)cc1 | - | . | - | - | - | -
SMILES | FGF22 binding | Statin myotox sup | Ecoli rRNA inh | FN deposition inh | E-sel inducer | SIRT5 inh
C[C@@H]1CN([C@@H](C)CO)C(=O)c2cccc(NS(=O)(=O)c3cccs3)c2O[C@H]1CN(C)Cc1ccccc1 | - | - | - | . | - | -
CC1Cc2nc(SCC(N)=O)n(C)c(=O)c2S1 (stereo not given) | - | 135 | - | - | - | -
N#C[C@H]1[C@H](c2ccccc2-c2ccccc2)[C@@H](CO)N1C(=O)NC1CCCCC1 | . | . | - | - | - | -
COc1ccc(CN(C)C(=O)COC(=O)c2c(-c3ccccc3Cl)noc2C)cc1 | - | - | -27.4 | . | . | -
Cc1ccc(S(=O)(=O)NCC(=O)OCC(=O)NCc2ccc(F)cc2)cc1 | - | . | - | - | - | 34
C[C@@H]1CCCCO[C@@H](CN(C)C(=O)Nc2ccc3c(c2)OCO3)[C@H](C)CN([C@H](C)CO)C(=O)c2cc(NS(C)(=O)=O)ccc2O1 | - | . | - | . | - | -
O=C(C[C@@H]1CC[C@@H](NC(=O)Nc2ccc3c(c2)OCO3)[C@H](CO)O1)NCc1ccc(F)cc1 | - | - | - | . | - | -
C[C@H](CO)N1C[C@H](C)[C@@H](CN(C)Cc2ccc3cccnc3c2)OCc2cn(nn2)CCCC1=O | . | - | - | - | - | .
CC(C)(C)C(=O)CSc1ncnc2c1cnn2Cc1ccccc1 | - | . | - | - | - | 15.3
Oc1cccc(Nc2nc(-c3ccccc3Cl)nc3ccccc23)c1 | 1.6 | - | - | - | . | -
O=C(Nc1ccc(-c2ccccc2)cc1)[C@@H]1[C@@H](CO)[C@@H]2Cn3c(cccc3=O)[C@@H]2N1CC1CCCC1 | - | . | - | . | - | 15.4
Cc1ccc(NCCCn2cnc3c(OCc4ccccc4)ncnc32)cc1C | - | - | -21.4 | - | - | .
O=C(O)CC(=O)Nc1cc(Cl)ccc1O | . | - | . | . | . | .
O=C(C[C@@H]1CC[C@@H](NC(=O)c2ccc(F)cc2)[C@@H](CO)O1)NCc1ccncn1 | - | - | - | . | - | -
CCOc1ccc(-c2nc(N)nc(C)c2-c2ccc(Cl)cc2)c(O)c1 | - | - | - | - | . | -
CC(=O)Nc1ccc(NC(=O)COc2cccc3ccccc23)cc1 | - | - | - | . | - | .
CCC(=O)Nc1ccc2c(c1)OC[C@@H](C)N(Cc1ccccn1)C[C@@H](C)[C@@H](OC)CN(C)C2=O | - | - | - | - | - | 15.5
c1ccc(CNc2ncnc3c2cnn3-c2ccccc2)cc1 | . | - | . | - | . | .
CNC(=O)Cn1nc(C)c2ccccc2c1=O | . | . | . | - | . | .
CC(=O)N1CC(=O)N2[C@H](CO)[C@@H](c3ccc(-c4cccc(C(=O)N(C)C)c4)cc3)[C@H]2C1 | . | . | - | . | - | -
CC(C)CN(CC(C)C)S(=O)(=O)N1CCC(C(=O)NCc2ccc(F)cc2)CC1 | . | - | . | . | . | .
Cc1cc(NC(=O)Nc2ccccc2F)ccc1Br | - | - | - | 39 | . | -
